Experimental findings from ChEMBL document CHEMBL1154487, “Synthesis, chemical and biological studies on new Fe(3+)-glycosilated beta-diketo complexes for the treatment of iron deficiency” (Eur J Med Chem, 2008) are described below.

The term pKa denotes the negative logarithm of the acid dissociation constant. For orientation: logP means a log measure of how a compound divides between an organic and an aqueous phase. By half-life is commonly meant the time needed for the level to fall by half in the phase considered. As usually defined, the IC50 is the concentration that gives 50% inhibition.

Data set [1] relates to Liver microsomes. Briefly: Antioxidant activity against ferric ion (Fe3+-ADP)-induced lipid peroxidation in rat liver microsomes. As to conditions: Microsome.
A short description of data set [2]: Protonation constant, pKa by spectrophotometric method. Type of data set: physicochemical. A digest of the protocol: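 Aqueous ligand solutions (2.5×10−5 M) were titrated spectrophotometrically, adjusting pH from 1 to 11 with concentrated NaOH or HCl. The UV absorbance maximum (320–365 nm) was followed versus pH. Protonation constants were computed from the spectral data.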

Data set [3] can be described thus: Chemical stability in phosphate buffer at pH 7 after 8 hrs. The data set is classed as physicochemical. A digest of the protocol: (§1)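 The ligand was held at 5×10−5 M in 10−2 M phosphate buffer, pH 7, at 37 °C and constant ionic strength. Degradation was followed as the change in absorbance at 345 nm. First-order kinetics were taken from ln(At/A0) versus time.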

Data set [4] in a line: Octanol-water partition coefficient, log P after 4 hrs by shake flask method. Type of data set: physicochemical. A digest of the protocol:
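Shake-flask method at pH 7.0 (phosphate buffer). Water presaturated with n-octanol was mixed with the ligand or the Fe:L 1:3 system (10−4 M stock) and shaken at 37 °C for 4 h. After phase separation, aqueous concentration was measured spectrophotometrically. Log P is the log of the octanol/water concentration ratio.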

Data set [5] can be described thus: Amount of free iron in Fe3+/ligand system at pH 2. As to conditions: buffer.
A short description of data set [6]: Cytotoxicity against african green monkey Vero cells at 800 uM. The data set is classed as cell-based. The settings on record: chlorocebus sabaeus, read-out: INH. A digest of the protocol: (§2)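 Vero cells (African green monkey kidney) were grown in MEM with 10% heat-inactivated FCS at 37 °C in 5% CO2. Cells were seeded at 4×10^4 cells/well and grown 72 h with a range of compound concentrations. They were then methanol-fixed, stained with crystal violet, and the dye was extracted into acidic isopropanol and read at 540 nm. Survival is % of untreated control, mean ± SD of 3 experiments, each in triplicate.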

Data set [7] is described as follows: Chemical stability in phosphate buffer at pH 7. The data set is classed as physicochemical. The procedure, abridged: as §1
Data set [8] relates to Vero. The data set is described as follows: Cytotoxicity against african green monkey Vero cells at 400 uM. Type of data set: cell-based. The settings on record: chlorocebus sabaeus. A digest of the protocol: as §2
The nature of data set [9]: Protonation constant, pKa by potentiometric method. The data set is classed as physicochemical. The procedure, abridged:
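Potentiometric titration of 3×10−3 M ligand in water at 25.0 °C, ionic strength 0.1 M (NaNO3), under nitrogen. The titrant was 1×10−2 M NaOH, over pH 2–10, with 600–720 s per point. At least 10 titrations of 40 points each were run, and constants were refined by least squares.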

Data set [10] can be described thus: Cytotoxicity against african green monkey Vero cells at 10 uM. The data set is classed as cell-based. As to conditions: chlorocebus sabaeus, read-out: INH.
Data set [11] in a line: Cytotoxicity against african green monkey Vero cells at 5 uM. Type of data set: cell-based. As to conditions: chlorocebus sabaeus, read-out: INH.
Data set [12] can be described thus: Chemical stability in phosphate buffer at pH 7 after 1 hr. Type of data set: physicochemical. As to conditions: pH 7, 1 h.
Data set [13] has as its system Vero. The data set is described as follows: Cytotoxicity against african green monkey Vero cells. Type of data set: cell-based. As to conditions: Chlorocebus sabaeus. The procedure, abridged: as §2
Data set [14] relates to Liver microsomes. Briefly: Antioxidant activity against ferric ion (Fe3+-ADP)-induced lipid peroxidation in rat liver microsomes after 30 mins. The settings on record: Microsome. A general note: Microsomes from liver hold many membrane-bound enzymes, among them those of drug oxidation.
Data set [15] in a line: Cytotoxicity against african green monkey Vero cells at 600 uM. Type of data set: cell-based. As to conditions: chlorocebus sabaeus, read-out: INH. The procedure, abridged: as §2

Molecules are shown by their SMILES. Calls of active or inactive are those of the source.

Consider `CC(=O)/C=C(O)/C=C/c1ccc(O[C@@H]2O[C@H](CO)[C@@H](O)[C@H](O)[C@H]2O)c(O)c1`, for which the outcome in the data set on Liver microsomes [1] was inactive. Also, the pKa in data set [2] and in data set [9] was 8.03 throughout. In data set [3], the Degradation % at 8 h was < 10%. For the same molecule, in data set [4], the logP at 4 h worked out at 0.32. Moreover, the Activity is on record as 20% in data set [5] and 10% in the data set on Vero [8]. For the same molecule, the cytotoxicity at 800 µM in data set [6] amounted to 20%. The half-life in data set [7] is > 100 h.

Take `COc1cc(/C=C/C(=O)CC(=O)/C=C/c2ccc(O)c(OC)c2)ccc1O` [CURCUMIN]: the cytotoxicity at 10 µM in [10] was determined as 20%. In addition, the cytotoxicity at 5 µM in [11] stood at 10%. Besides, the Stability entry in data set [12] is “Unstable”. Also, the half-life in data set [7] was 0.167 h.

Molecule `O=C(O)[C@H](O)[C@@H](O)[C@H](O)[C@H](O)CO` [GLUCONIC ACID] returned an Activity in [5] of 60%.

On to `COc1cc(/C=C/C(O)=C/C(C)=O)ccc1O[C@@H]1O[C@H](CO)[C@@H](O)[C@H](O)[C@H]1O`, for which the pKa in [2] is 8.73; in [9], 8.75. The same molecule returned an IC50 with Vero [13] of 700 µM. For the same molecule, in [3], the Degradation % at 8 h was < 10%. This molecule returned a logP at 4 h in data set [4] of 0.13. The molecule also came in with an Activity in data set [5] of 40%. In addition, the outcome in the data set with Liver microsomes [14] was Active. Also, the cytotoxicity at 600 µM in data set [15] came out at 40%. In data set [6], the cytotoxicity at 800 µM was found to be 65%. Besides, in data set [7], the half-life is > 100 h.

`CC(=O)/C=C(O)/C=C/c1ccc(O[C@@H]2O[C@H](CO)[C@@H](O)[C@H](O)[C@H]2O)cc1`: in the data set with Liver microsomes [1], the result was inactive. Moreover, the pKa in [2] came out at 9.22; in data set [9], 9.26. In data set [3], the Degradation % at 8 h is < 10%. The molecule further had a logP at 4 h in data set [4] of 0.39. This molecule displayed an Activity in [5] of 30%. The cytotoxicity at 600 µM in [15] was determined as 2%. In [6], the cytotoxicity at 800 µM stood at 40%. Further, the half-life in data set [7] is > 100 h.
